Compound activity deposited in PubChem by several laboratories.
PHOSPHO1 block: blocks human PHOSPHO1 phosphatase activity; actives 1.1% (n = 290,000); recombinant PHOSPHO1, absorbance phosphatase assay; inhibition, % at 13.3 µM; in the data active = inhibition above about 60%
Target sequence (Q8TCT1 whole entry, looked up): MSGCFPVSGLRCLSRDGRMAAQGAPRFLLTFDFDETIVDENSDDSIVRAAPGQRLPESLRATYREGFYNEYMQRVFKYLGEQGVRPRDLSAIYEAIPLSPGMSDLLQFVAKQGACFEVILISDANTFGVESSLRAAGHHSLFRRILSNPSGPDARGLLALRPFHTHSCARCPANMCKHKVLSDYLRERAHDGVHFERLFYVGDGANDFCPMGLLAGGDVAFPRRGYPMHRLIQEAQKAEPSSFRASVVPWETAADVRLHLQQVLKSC
Efa HMGR inh: E. faecalis class II HMG-CoA reductase inhibition. purified E. faecalis HMGR, NADPH absorbance 340 nm kinetic. inhibition, % at 10 µM. actives 0.41% (n = 190,000);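 active = inhibition above a set limit, the median over all tested compounds plus 3 SD, cut at about 9.5% in these data; inconclusive = no clear call, values can overlap the other calls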;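 also: enzyme runs in reverse so mevalonate oxidation gives rising NADPH absorbance; 0% = complete reaction with DMSO and 100% = background rate lacking mevalonate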
Runt-CBFb FRET: Runt domain-CBFb interaction inhibition | Q01196+Q13951 | Cerulean-Runt/Venus-CBFb FRET ratio 530/480, 1 h | inhibition, % at 20 µM | actives 0.46% (n = 220,000) | AID 1496;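 active = inhibition over about 50% at 20 µM in the single-dose screen, limit read from the data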;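 also: 0% = DMSO wells and 100% = excess unlabeled CBFb competitor control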
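System: Cerulean-labeled Runt domain protein | Quantity: 100 nM of each labeled protein | Schedule: 1 h compound exposure, room temperature | Detection: Fluorescence energy transfer, 422 nm excitation, 530/480 nm emission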
RanGTP-Impb inh: inhibitors of RanGTP-importin-beta interaction, primary screen, biochemical, FRET, CFP-Ran, YFP-importin-beta, homogeneous. actives 1.1% (n = 300,000). cell-free CFP-Ran/YFP-importin-beta FRET ratio. inhibition, % (concentration not given with the values);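 active = more than half of the replicate wells show a fall in the fluorescence ratio signal beyond about 16%, limit read from the data, passing the limit was not always enough; inconclusive = exactly half of the replicate wells pass the set limit; inactive = fewer than half of replicates pass the limit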;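 also: 0% = DMSO wells and 100% = Ran loaded with GDP instead of GTP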
Wee1 stabilizer: human Wee1 degradation inhibition, primary screen; P30291; HeLa Luc-Wee1K328M stability, luciferase luminescence; 100% = proteasome inhibitor MG132 effect; reporter increase, % at 5 µM; actives 1.2% (n = 220,000); AID 1321;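 active = activation above the mean of all tested compounds plus 3 SD, set per screening run, cut at about 8.8% in these data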;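 also: cells exposed to compound for 20 h before luminescence read; 0% = DMSO alone and 100% = MG132 at 30 µM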
Runt-SMMHC FRET: blocks binding of human RUNX1 Runt domain to CBFb-SMMHC; Q01196+Q13951; Cerulean-Runt/Venus-CBFb-SMMHC FRET ratio 530/480, 1 h; inhibition, % at 20 µM; actives 0.74% (n = 220,000); AID 1434;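 active = mean inhibition across duplicate retests at 20 µM reaching about 50%, limit read from the data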;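 also: 0% = DMSO wells and 100% = wells with excess untagged CBFb-SMMHC; inhibitors lower the FRET ratio by blocking Runt binding to CBFb-SMMHC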
Numbers without * were called inactive. A selection: hits, their analogues and other compounds. The true share with any hit is near 3.4%.

How did CCOc1cc(/C=C(\C#N)c2[nH]nc(N)c2C#N)ccc1O do in these assays?
PHOSPHO1 block: 5; Efa HMGR inh: -1; Runt-CBFb FRET: 31; RanGTP-Impb inh: 0; Wee1 stabilizer: -3; Runt-SMMHC FRET: 38

Results for Cc1ccc(S(=O)(=O)c2cc3c(=O)n4cccc(C)c4nc3n(CC3CCCO3)c2=N)cc1 (centres undefined) ?
PHOSPHO1 block: 10; Runt-CBFb FRET: 112*; Runt-SMMHC FRET: 38

Results for O=C(CN1C(=O)NC(CCc2ccccc2)C1=O)NC1CC1 (centres undefined) ?
PHOSPHO1 block: -18; Efa HMGR inh: -2; Runt-CBFb FRET: -3; RanGTP-Impb inh: 3; Wee1 stabilizer: 11*; Runt-SMMHC FRET: 0

Results for O=C(NCc1cccnc1)c1ccc(CS(=O)(=O)c2ccc(Cl)cc2)o1 ?
PHOSPHO1 block: 38; Efa HMGR inh: -2; Runt-CBFb FRET: 0; RanGTP-Impb inh: 0; Wee1 stabilizer: -2; Runt-SMMHC FRET: -5

How did Cc1ccc(C2C=NN(c3ccccc3)C2=O)cc1 (centres undefined) do in these assays?
PHOSPHO1 block: 37; Efa HMGR inh: 10*; Runt-CBFb FRET: -2; RanGTP-Impb inh: 2; Wee1 stabilizer: 4; Runt-SMMHC FRET: 2

How did Nc1nc(-c2ccccc2)cn1/N=C/c1ccccc1 do in these assays?
PHOSPHO1 block: 20; Runt-CBFb FRET: 2; RanGTP-Impb inh: 11; Wee1 stabilizer: 5; Runt-SMMHC FRET: 0

What do the screens show for `CCN(CC)C(=O)C(Oc1ccc(S(=O)(=O)N2CCCC2)cc1[N+](=O)[O-])c1ccccc1` (centres undefined)?
PHOSPHO1 block: 23; RanGTP-Impb inh: 0

Results for COc1ccc(/C=C(\NC(=O)c2ccccc2)C(=O)N/N=C/c2cccnc2)cc1 ?
PHOSPHO1 block: 2; Runt-CBFb FRET: 0; RanGTP-Impb inh: 2; Wee1 stabilizer: 2; Runt-SMMHC FRET: -6

What do the screens show for `CN1CCN(c2nc3ccccn3c(=O)c2C=O)CC1`?
PHOSPHO1 block: 30; RanGTP-Impb inh: 100*

Results for Cc1ccc(-n2c(-c3cccc(C)c3)n[nH]c2=S)cc1 ?
PHOSPHO1 block: 102*; Efa HMGR inh: -5; Runt-CBFb FRET: -32; RanGTP-Impb inh: -1; Wee1 stabilizer: -1; Runt-SMMHC FRET: 22

How did Cc1cc(C)c(NC(=O)CN2C(=O)NC(CCc3ccccc3)C2=O)c(C)c1 (centres undefined) do in these assays?
PHOSPHO1 block: -4; Efa HMGR inh: 2; Runt-CBFb FRET: -1; RanGTP-Impb inh: -7; Wee1 stabilizer: 11*; Runt-SMMHC FRET: 1

How did Cc1cccc(N2CCN(C(=O)C3CCN(S(=O)(=O)c4cccnc4)CC3)CC2)c1C do in these assays?
PHOSPHO1 block: 3; Efa HMGR inh: -4; Runt-CBFb FRET: -1; RanGTP-Impb inh: 1; Wee1 stabilizer: 1; Runt-SMMHC FRET: 0

How did Cc1ccc(-n2c(C)cc(-c3csc(N)n3)c2C)cc1 do in these assays?
PHOSPHO1 block: -6; Efa HMGR inh: -8; Runt-CBFb FRET: 5; RanGTP-Impb inh: 3; Wee1 stabilizer: 0; Runt-SMMHC FRET: -42

What do the screens show for `CCOC(=O)CC1(NC(=O)C2CCC(=O)N(Cc3ccccc3OC)C2)CCCCC1` (centres undefined)?
PHOSPHO1 block: 66*; RanGTP-Impb inh: 0

What do the screens show for `Cc1cc(C)cc(NS(=O)(=O)c2c(C(=O)N3CCCCCC3)c(C)n(C)c2C)c1`?
PHOSPHO1 block: 15; RanGTP-Impb inh: 2

How did O=C(Nc1ccccc1)c1cc(S(=O)(=O)NCc2ccncc2)ccc1Cl do in these assays?
PHOSPHO1 block: 22; RanGTP-Impb inh: 3

How did O=C(Nc1nnc(SCC(=O)N2CCCCC2)s1)c1ccc(F)cc1F do in these assays?
PHOSPHO1 block: 23; RanGTP-Impb inh: 6

How did COCCCNc1nc(N)c([N+](=O)[O-])c(N2CCCCCC2)n1 do in these assays?
PHOSPHO1 block: 7; RanGTP-Impb inh: -3

What do the screens show for `c1ccc(CSc2ccc(-c3ccccn3)nn2)nc1`?
PHOSPHO1 block: -17; Efa HMGR inh: -4; Runt-CBFb FRET: 1; RanGTP-Impb inh: 5; Wee1 stabilizer: 9.7*; Runt-SMMHC FRET: 0

How did COc1ccccc1Nc1nnc(SCC(=O)N2CCCC2=O)s1 do in these assays?
PHOSPHO1 block: 61*; Efa HMGR inh: -3; Runt-CBFb FRET: 0; RanGTP-Impb inh: -3; Wee1 stabilizer: -2; Runt-SMMHC FRET: 3

What do the screens show for `O=C(CSc1ccccn1)Nc1nc2ccccc2s1`?
PHOSPHO1 block: 3; Efa HMGR inh: -1; Runt-CBFb FRET: 0; RanGTP-Impb inh: 0; Wee1 stabilizer: 1; Runt-SMMHC FRET: -3

How did Cn1c(=Nc2ccc(N3CCOCC3)cc2)ccc2ccccc21 do in these assays?
PHOSPHO1 block: 96*; Efa HMGR inh: 1; Runt-CBFb FRET: -1; RanGTP-Impb inh: 5; Wee1 stabilizer: -3; Runt-SMMHC FRET: 0

How did O=C1C(=O)N(CCN2CCOCC2)C(c2ccccn2)/C1=C(/O)c1ccccc1 (centres undefined) do in these assays?
PHOSPHO1 block: 58; Efa HMGR inh: 3; Runt-CBFb FRET: 8; RanGTP-Impb inh: 24*; Wee1 stabilizer: -2; Runt-SMMHC FRET: 6

Results for Cc1cc(/C=C(\C#N)c2nnc(N3CCOCC3)n2-c2ccccc2)c(C)n1-c1ccccc1 ?
PHOSPHO1 block: -2; Efa HMGR inh: -2; Runt-CBFb FRET: -19; RanGTP-Impb inh: 6; Wee1 stabilizer: 10*; Runt-SMMHC FRET: 3

What do the screens show for `COc1ccc(-n2c(CCc3ccccc3)nnc2SCC(=O)c2ccccc2)cc1`?
PHOSPHO1 block: -5; Efa HMGR inh: 5; Runt-CBFb FRET: -1; RanGTP-Impb inh: inconclusive; Wee1 stabilizer: 1; Runt-SMMHC FRET: -4

Results for O=C(c1ccc(Cl)cc1)C1C2C(=O)N(c3ccccc3)C(=O)C2C2CCCN21 (centres undefined) ?
PHOSPHO1 block: 84*; Efa HMGR inh: -7; Runt-CBFb FRET: -2; RanGTP-Impb inh: -30; Wee1 stabilizer: 0; Runt-SMMHC FRET: -27

How did COCCN=C1Sc2nc3ccc(C)cc3cc2CN1Cc1ccco1 do in these assays?
PHOSPHO1 block: 97*; Efa HMGR inh: -5; Runt-CBFb FRET: 9; RanGTP-Impb inh: 5; Wee1 stabilizer: 3; Runt-SMMHC FRET: 2

What do the screens show for `CN1C2C(Br)CCCCN2c2ccc(F)cc2S1(=O)=O` (centres undefined)?
PHOSPHO1 block: 12; RanGTP-Impb inh: 7

What do the screens show for `O=C(NCCCNCc1ccccc1)c1ccncc1`?
PHOSPHO1 block: -6; Efa HMGR inh: -2; Runt-CBFb FRET: -1; RanGTP-Impb inh: inconclusive; Wee1 stabilizer: -4; Runt-SMMHC FRET: -3
